Residue numbers refer to the chain shown, from its start.
Key:
P450 2B4 H172Q [1] = molecular target: T1, P450 2B4 H172Q (Oryctolagus cuniculus, UniProt P00178, H172Q); format: biochemical, rabbit (Oryctolagus cuniculus)
T1 sequence (P00178 with tags, fused parts or gaps H172Q limits assumed): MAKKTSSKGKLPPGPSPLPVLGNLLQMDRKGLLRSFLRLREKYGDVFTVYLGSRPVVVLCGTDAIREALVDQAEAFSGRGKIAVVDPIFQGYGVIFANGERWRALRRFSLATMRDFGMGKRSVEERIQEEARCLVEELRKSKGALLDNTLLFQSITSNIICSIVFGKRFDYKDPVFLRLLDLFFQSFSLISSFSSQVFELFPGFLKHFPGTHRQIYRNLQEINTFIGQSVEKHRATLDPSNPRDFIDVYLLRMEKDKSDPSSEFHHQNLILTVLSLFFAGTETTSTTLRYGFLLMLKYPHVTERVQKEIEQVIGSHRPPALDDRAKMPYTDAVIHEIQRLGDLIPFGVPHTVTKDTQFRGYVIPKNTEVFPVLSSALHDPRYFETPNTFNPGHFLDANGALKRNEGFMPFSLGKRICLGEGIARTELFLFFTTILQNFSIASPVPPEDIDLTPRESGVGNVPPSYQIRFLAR

P450 2B4 wild type [2] = molecular target: T2, P450 2B4 wild type (Oryctolagus cuniculus, UniProt P00178); format: biochemical, rabbit (Oryctolagus cuniculus); conditions: 2B4 WT
T2 sequence (P00178 with tags, fused parts or gaps limits assumed): T1 sequence (P00178 with tags, fused parts or gaps H172Q limits assumed) with Q153H

P450 2B4 H172F [3] = molecular target: T3, P450 2B4 H172F (Oryctolagus cuniculus, UniProt P00178, H172F)
T3 sequence (P00178 with tags, fused parts or gaps H172F limits assumed): T1 sequence (P00178 with tags, fused parts or gaps H172Q limits assumed) with Q153F

P450 2B4 L437A [4] = molecular target: T4, P450 2B4 L437A (Oryctolagus cuniculus, UniProt P00178, L437A); test: Spectral binding titration of imidazole ligands; parameters: species or system rabbit (Oryctolagus cuniculus); conditions: 2B4 L437A versus wild type
T4 sequence (P00178 with tags, fused parts or gaps L437A limits assumed): T1 sequence (P00178 with tags, fused parts or gaps H172Q limits assumed) with Q153H, L418A
In short: (§1)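 Protein was the His-tagged 2B4dH construct (single mutants or wild type), expressed in TOPP3 cells and Ni-NTA purified. Spectra 350–700 nm recorded after serial 5 μl additions of 100 μM 4-CPI or bifonazole. Ks came from a tight-binding equation fit, and the 4-CPI/bifonazole Ks ratio was calculated.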

P450 2B4 H172F [5] = molecular target: T3, P450 2B4 H172F; test: Spectral binding titration of imidazole ligands; parameters: species or system rabbit (Oryctolagus cuniculus); conditions: 2B4 H172F versus wild type
In short: as §1

P450 2B4 L437A [6] = molecular target: T4, P450 2B4 L437A; test: Inhibition of 7-EFC O-deethylation by imidazole inhibitors; format: biochemical, rabbit (Oryctolagus cuniculus)
P450 2B4 wild type [7] = molecular target: T2, P450 2B4 wild type; test: as above; format: biochemical, rabbit (Oryctolagus cuniculus)
P450 2B4 H172Q [8] = molecular target: T1, P450 2B4 H172Q; test: as above; format: biochemical, rabbit (Oryctolagus cuniculus)

| SMILES | decrease (change) in kcat versus wild type (P450 2B4 H172Q [1]) | kcat (P450 2B4 H172Q [1]) [s⁻¹] | kcat/S50 (P450 2B4 H172Q [1]) | S50 (P450 2B4 H172Q [1]; Hill equation) [µM] | kcat/S50 (P450 2B4 wild type [2]) | S50 (P450 2B4 wild type [2]; Hill equation) [µM] | kcat (P450 2B4 wild type [2]; substrate O-dealkylation) [s⁻¹] | kcat (P450 2B4 H172F [3]) [s⁻¹] | kcat/S50 (P450 2B4 H172F [3]) | substrate turnover (activity) (P450 2B4 H172F [3]) | Ks (spectral dissociation constant) higher than wild type (P450 2B4 L437A [4]) | change in the ratio of 4-CPI Ks to bifonazole Ks (P450 2B4 L437A [4]) | change in the ratio of 4-CPI Ks to bifonazole Ks (P450 2B4 H172F [5]) | IC50 (P450 2B4 L437A [6]) [nM] | Ratio 4-CPI IC50/Bifonazole IC50 (P450 2B4 L437A [6]; 2B4 L437A, 50 μM 7-EFC as substrate) | IC50 (P450 2B4 wild type [7]) [nM] | Ratio 4-CPI IC50/Bifonazole IC50 (P450 2B4 wild type [7]; 2B4 WT, 50 μM 7-EFC as substrate) | IC50 (P450 2B4 H172Q [8]) [nM] | Ratio 4-CPI IC50/Bifonazole IC50 (P450 2B4 H172Q [8]; 2B4 H172Q, 50 μM 7-EFC as substrate) |
| --- | --- | --- | --- | --- | --- | --- | --- | --- | --- | --- | --- | --- | --- | --- | --- | --- | --- | --- | --- |
| O=c1ccc2nc3ccc(OCc4ccccc4)cc3oc-2c1 [7-BR, 7-benzyloxyresorufin] | ~ 15 fold | 0.0083 ± 0.0017 | 0.06 | 8.2 ± 1.0 | 3.3 | 2.3 ± 0.5 | 0.127 ± 0.005 | 0 | 0 | inactive |  |  |  |  |  |  |  |  |  |
| Clc1ccc(-c2c[nH]cn2)cc1 [4-CPI, 4-(4-chlorophenyl)imidazole] |  |  |  |  |  |  |  |  |  |  | ~ 50 times | greater than 9 fold | greater than 9 fold | 970 | 3.88 | 40 | 0.04 | 220 | 0.29 |
